The values that follow come from ChEMBL document CHEMBL2440089, “CoMFA studies and in vitro evaluation of some 3-substituted benzylthio quinolinium salts as anticryptococcal agents” (Bioorg Med Chem, 2013).

Data set [1] relates to Vero. Put plainly: Cytotoxicity against african green monkey Vero cells after 48 hrs by Neutral Red dye assay. It counts as cell-based. The following applies: chlorocebus sabaeus. A digest of the protocol: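 Kidney […] (VERO) cells were seeded at 25,000 cells/well and incubated for 24 h, then exposed to samples for 48 h. Viable cells were counted by Neutral Red dye uptake. IC50 was taken from growth-inhibition versus concentration curves. Doxorubicin served as the positive control and DMSO as the vehicle control.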

The next data set has as its system Cryptococcus neoformans. Put plainly: Antifungal activity against Cryptococcus neoformans ATCC 90113 by CLSI method. It counts as functional, organism-based. The essentials: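 Test samples in DMSO were serially diluted in saline and run in duplicate in Sabouraud dextrose broth, with final concentrations starting at 20 μg/mL. Absorbance at 530 nm was read before and after incubation. Each plate carried growth, solvent and media-blank controls, with amphotericin B as the drug control. IC50 (50% inhibition relative to controls) was obtained by curve fitting.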

Data set [2] concerns Vero. The data set is described as follows: Cytotoxicity against african green monkey Vero cells at 10 ug/ml after 48 hrs by Neutral Red dye assay. As to conditions: chlorocebus sabaeus. The data set is classed as cell-based.

The structures appear in SMILES notation.

In the case of `[I-].c1ccc(Sc2cc3ccccc3[n+](CCCCCC3CCCCC3)c2)cc1`, in the data set on Vero [1], the Activity came out at 8.89 µM.

`Fc1cccc(Sc2cc3ccccc3[n+](CCCCCC3CCCCC3)c2)c1.[I-]`: the IC50 with Cryptococcus neoformans (read-out: IC50) and with Cryptococcus neoformans (read-out: pIC50 (converted)) was 13200 nM in each case. In addition, the Activity with Vero [1] turned out to be 1.23 µM.

On to `COc1cccc(Sc2cc3ccccc3[n+](CCCCCC3CCCCC3)c2)c1.[I-]`, for which the IC50 in the data set on Cryptococcus neoformans (read-out: IC50) and in the data set with Cryptococcus neoformans (read-out: pIC50 (converted)) was 18500 nM throughout. Also, the Activity with Vero [1] turned out to be 8.22 µM.

For the molecule `Cc1ccccc1Sc1cc2ccccc2[n+](CCCCCC2CCCCC2)c1.[I-]`, in the data set with Vero [1], the Activity was determined as 7.53 µM.

Regarding `Cc1cccc(Sc2cc3ccccc3[n+](CCCCCC3CCCCC3)c2)c1.[I-]`, the Activity in the data set with Vero [1] came to 6.96 µM.

In turn, `Cc1ccc(Sc2cc3ccccc3[n+](CCCCCC3CCCCC3)c2)cc1.[I-]` displayed an Activity in the data set on Vero [1] of 5.27 µM.

In turn, `Oc1ccccc1Sc1cc2ccccc2[n+](CCCCCC2CCCCC2)c1.[I-]` returned an Activity with Vero [1] of 17.4 µM.

On to `Oc1cccc(Sc2cc3ccccc3[n+](CCCCCC3CCCCC3)c2)c1.[I-]`, for which, in the data set with Vero [2], the Activity result is reported as “Non-toxic”. Besides, the IC50 in the data set on Cryptococcus neoformans (read-out: IC50) and in the data set with Cryptococcus neoformans (read-out: pIC50 (converted)) was 2340 nM throughout.

Turning to `Oc1ccc(Sc2cc3ccccc3[n+](CCCCCC3CCCCC3)c2)cc1.[I-]`, the Activity entry in the data set on Vero [2] was “Non-toxic”.

Consider `FC(F)(F)c1ccccc1Sc1cc2ccccc2[n+](CCCCCC2CCCCC2)c1.[I-]`, for which the Activity entry with Vero [2] is on record as “Non-toxic”. Moreover, the IC50 in the data set with Cryptococcus neoformans (read-out: IC50) and in the data set with Cryptococcus neoformans (read-out: pIC50 (converted)) was 3740 nM throughout.

On to `FC(F)(F)c1cccc(Sc2cc3ccccc3[n+](CCCCCC3CCCCC3)c2)c1.[I-]`, for which, in the data set on Vero [2], the Activity result is reported as “Non-toxic”.

Take `FC(F)(F)c1ccc(Sc2cc3ccccc3[n+](CCCCCC3CCCCC3)c2)cc1.[I-]`: the Activity result with Vero [2] is given as “Non-toxic”.

In the case of `COc1ccc(Sc2cc3ccccc3[n+](CCCCCC3CCCCC3)c2)cc1.[I-]`, the IC50 with Cryptococcus neoformans (read-out: IC50) and in the data set with Cryptococcus neoformans (read-out: pIC50 (converted)) was 731 nM each time. The same molecule came in with an Activity with Vero [1] of 7.67 µM.

On to `[I-].c1ccc(CSc2cc3ccccc3[n+](CCCCCC3CCCCC3)c2)cc1`, for which the Activity entry in the data set with Vero [2] is listed as “Non-toxic”. The IC50 with Cryptococcus neoformans (read-out: IC50) and with Cryptococcus neoformans (read-out: pIC50 (converted)) was 301 nM throughout.

On to `Clc1ccccc1CSc1cc2ccccc2[n+](CCCCCC2CCCCC2)c1.[I-]`, for which the Activity result in the data set on Vero [2] was “Non-toxic”. Also, the IC50 in the data set on Cryptococcus neoformans (read-out: IC50) and in the data set with Cryptococcus neoformans (read-out: pIC50 (converted)) was 1350 nM each time.

With `Clc1ccc(CSc2cc3ccccc3[n+](CCCCCC3CCCCC3)c2)cc1.[I-]`, the values for the IC50 with Cryptococcus neoformans (read-out: IC50) and in the data set with Cryptococcus neoformans (read-out: pIC50 (converted)) were 88 nM and 88.3 nM, respectively. Further, in the data set with Vero [1], the Activity is 2.3 µM.

With `Cc1cccc(CSc2cc3ccccc3[n+](CCCCCC3CCCCC3)c2)c1.[I-]`, the IC50 in the data set on Cryptococcus neoformans (read-out: IC50) and in the data set on Cryptococcus neoformans (read-out: pIC50 (converted)) was 769 nM each time. The molecule further registered an Activity in the data set on Vero [1] of 4.95 µM.

In the case of `Cc1ccc(CSc2cc3ccccc3[n+](CCCCCC3CCCCC3)c2)cc1.[I-]`, the IC50 in the data set on Cryptococcus neoformans (read-out: IC50) and with Cryptococcus neoformans (read-out: pIC50 (converted)) was 458 nM in each case. The Activity with Vero [1] came out at 6.78 µM.

Consider `FC(F)(F)c1ccc(CSc2cc3ccccc3[n+](CCCCCC3CCCCC3)c2)cc1.[I-]`, for which the figures for the IC50 in the data set on Cryptococcus neoformans (read-out: IC50) and in the data set with Cryptococcus neoformans (read-out: pIC50 (converted)) were 416 nM and 417 nM, respectively. For the same molecule, in the data set on Vero [1], the Activity worked out at 7.94 µM.

On to `[I-].[O-][S+](c1ccc(F)cc1)c1cc2ccccc2[n+](CCCCCc2ccccc2)c1` (stereo not given), for which, in the data set with Vero [2], the Activity entry is “Non-toxic”. The IC50 with Cryptococcus neoformans (read-out: IC50) and in the data set on Cryptococcus neoformans (read-out: pIC50 (converted)) was 27500 nM each time.

Regarding `[I-].[O-][S+](c1cccc(C(F)(F)F)c1)c1cc2ccccc2[n+](CCCCCc2ccccc2)c1` (stereo not given), the Activity result with Vero [2] was “Non-toxic”. Further, the IC50 with Cryptococcus neoformans (read-out: IC50) and with Cryptococcus neoformans (read-out: pIC50 (converted)) was 10900 nM throughout.

In the case of `[I-].[O-][S+](c1cc2ccccc2[n+](CCCCCc2ccccc2)c1)c1ccccc1C(F)(F)F` (stereo not given), the Activity result in the data set with Vero [2] is recorded as “Non-toxic”. Moreover, the IC50 in the data set with Cryptococcus neoformans (read-out: IC50) and with Cryptococcus neoformans (read-out: pIC50 (converted)) was 9250 nM throughout.

Regarding `[I-].[O-][S+](c1cc2ccccc2[n+](CCCCCc2ccccc2)c1)c1ccccc1Br` (stereo not given), the Activity entry in the data set on Vero [2] is given as “Non-toxic”. Further, the IC50 with Cryptococcus neoformans (read-out: IC50) and in the data set on Cryptococcus neoformans (read-out: pIC50 (converted)) was 9080 nM throughout.

Regarding `[I-].[O-][S+](c1ccc(Br)cc1)c1cc2ccccc2[n+](CCCCCc2ccccc2)c1` (stereo not given), the Activity entry in the data set with Vero [2] is “Non-toxic”. In addition, in the data set with Cryptococcus neoformans (read-out: IC50), the IC50 is 14900 nM.

Consider `[I-].[O-][S+](c1ccc(C(F)(F)F)cc1)c1cc2ccccc2[n+](CCCCCc2ccccc2)c1` (stereo not given), for which the IC50 in the data set with Cryptococcus neoformans (read-out: IC50) is 10000 nM. The molecule further displayed an Activity with Vero [1] of 21.4 µM.

`Oc1ccc(CSc2cc3ccccc3[n+](CCCCCC3CCCCC3)c2)cc1.[I-]`: the Activity result in the data set with Vero [2] was “Non-toxic”. The IC50 in the data set on Cryptococcus neoformans (read-out: IC50) and with Cryptococcus neoformans (read-out: pIC50 (converted)) was 9040 nM each time.

For `CC(C)(C)c1ccc(CSc2cc3ccccc3[n+](CCCCCC3CCCCC3)c2)cc1.[I-]`, in the data set with Vero [2], the Activity result is given as “Non-toxic”. Moreover, the IC50 with Cryptococcus neoformans (read-out: IC50) and with Cryptococcus neoformans (read-out: pIC50 (converted)) was 883 nM each time.

As for `Fc1ccccc1CSc1cc2ccccc2[n+](CCCCCC2CCCCC2)c1.[I-]`, the Activity entry with Vero [2] was “Non-toxic”. Further, the IC50 with Cryptococcus neoformans (read-out: IC50) and with Cryptococcus neoformans (read-out: pIC50 (converted)) was 948 nM throughout.

As for `Fc1cccc(CSc2cc3ccccc3[n+](CCCCCC3CCCCC3)c2)c1.[I-]`, the Activity result in the data set with Vero [2] is “Non-toxic”. Also, the IC50 in the data set with Cryptococcus neoformans (read-out: IC50) and with Cryptococcus neoformans (read-out: pIC50 (converted)) was 711 nM throughout.

In the case of `Fc1ccc(CSc2cc3ccccc3[n+](CCCCCC3CCCCC3)c2)cc1.[I-]`, the Activity entry in the data set on Vero [2] is listed as “Non-toxic”. Also, the IC50 is 677 nM in the data set on Cryptococcus neoformans (read-out: IC50) and 678 nM in the data set on Cryptococcus neoformans (read-out: pIC50 (converted)).

As for `COc1ccccc1CSc1cc2ccccc2[n+](CCCCCC2CCCCC2)c1.[I-]`, in the data set on Vero [2], the Activity entry was “Non-toxic”. For the same molecule, the IC50 is 623 nM with Cryptococcus neoformans (read-out: IC50) and 624 nM in the data set on Cryptococcus neoformans (read-out: pIC50 (converted)).

On to `COc1cccc(CSc2cc3ccccc3[n+](CCCCCC3CCCCC3)c2)c1.[I-]`, for which the Activity result in the data set on Vero [2] is given as “Non-toxic”. The values for the IC50 in the data set on Cryptococcus neoformans (read-out: IC50) and with Cryptococcus neoformans (read-out: pIC50 (converted)) were 606 nM and 607 nM, respectively.

As for `COc1ccc(CSc2cc3ccccc3[n+](CCCCCC3CCCCC3)c2)cc1.[I-]`, the Activity entry in the data set on Vero [2] was “Non-toxic”. Further, the IC50 in the data set with Cryptococcus neoformans (read-out: IC50) and with Cryptococcus neoformans (read-out: pIC50 (converted)) was 2150 nM throughout.

In the case of `Brc1ccccc1CSc1cc2ccccc2[n+](CCCCCC2CCCCC2)c1.[I-]`, the Activity result in the data set with Vero [2] is reported as “Non-toxic”. Also, the IC50 in the data set with Cryptococcus neoformans (read-out: IC50) and in the data set with Cryptococcus neoformans (read-out: pIC50 (converted)) was 1130 nM in each case.

As for `Brc1cccc(CSc2cc3ccccc3[n+](CCCCCC3CCCCC3)c2)c1.[I-]`, the Activity entry with Vero [2] is “Non-toxic”. The IC50 is 360 nM in the data set on Cryptococcus neoformans (read-out: IC50) and 361 nM with Cryptococcus neoformans (read-out: pIC50 (converted)).

Consider `Brc1ccc(CSc2cc3ccccc3[n+](CCCCCC3CCCCC3)c2)cc1.[I-]`, for which the Activity entry with Vero [2] was “Non-toxic”. In addition, the values for the IC50 in the data set with Cryptococcus neoformans (read-out: IC50) and in the data set with Cryptococcus neoformans (read-out: pIC50 (converted)) were 369 nM and 370 nM, respectively.

Take `C[C@@H]1[C@H](O)[C@@H](C)/C=C/C=C/C=C/C=C/C=C/C=C/C=C/[C@H](O[C@@H]2O[C@H](C)[C@@H](O)[C@H](N)[C@@H]2O)C[C@@H]2O[C@](O)(C[C@@H](O)C[C@@H](O)[C@H](O)CC[C@@H](O)C[C@@H](O)CC(=O)O[C@H]1C)C[C@H](O)[C@H]2C(=O)O` [AMPHOTERICIN B]: the IC50 with Cryptococcus neoformans (read-out: IC50) worked out at 422 nM. Moreover, in the data set with Vero [1], the Activity worked out at 7.03 µM.

As to `C[n+]1c2ccccc2cc2[n-]c3ccccc3c21` [CRYPTOLEPINE], the IC50 with Cryptococcus neoformans (read-out: IC50) and with Cryptococcus neoformans (read-out: pIC50 (converted)) was 43300 nM each time. The molecule also registered an Activity in the data set with Vero [1] of 8.88 µM.
